Laboratory results taken from ChEMBL document CHEMBL1125555, “Structural alterations in desferrioxamine compatible with iron clearance in animals” (1992).

Tests used:
Format in all cases: functional
Rattus norvegicus [1] = assay: Effect on 24-hcumulative iron excretion in the urine of non-iron-overloaded bileduct-cannulated rats at a concentration of 450 umol/kg after subcutaneous administration
Procedure, shortened: (§1)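 Drugs given subcutaneously in Cremophor RH-40/water (40:60) to non-iron-overloaded, bile duct-cannulated rats. Rats were fasted 24 h before dosing, and the fast continued through the experiment. Bile and urine iron were collected over 24 h and reported as induced iron (mg/kg rat) with fractions in bile and urine. Efficiency is the percentage of the theoretical total (8.37 mg/kg). n = 2–6 per group.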

Rattus norvegicus [2] = assay: Effect on 24-h cumulative iron excretion in the urine of non-iron-overloaded bileduct-cannulated rats at a concentration of 450 umol/kg after subcutaneous administration; procedure, shortened: as §1
Rattus norvegicus [3] = assay: Effect on 24-hcumulative iron excretion in the urine of non-iron-overloaded bileduct-cannulated rats at a concentration of 150 umol/kg after subcutaneous administration; procedure, shortened: as §1
Rattus norvegicus [4] = assay: Effect on 24-h cumulative iron excretion in the urine of non-iron-overloaded bileduct-cannulated rats at a concentration of 150 umol/kg after subcutaneous administration; procedure, shortened: as §1
Rattus norvegicus [5] = assay: Effect on 24-h cumulative iron excretion in the bile of non-iron-overloaded bileduct-cannulated rats at a concentration of 150 umol/kg after subcutaneous administration
Procedure, shortened: as §1, with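 “urine.” for “urine. Efficiency is the percentage of the theoretical total (8.37 mg/kg). n = 2–6 per group.”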

| Structure (SMILES) | Iron excretion (Rattus norvegicus [1]) [mg/kg] | Iron excretion (Rattus norvegicus [2]) [%] | Iron excretion (Rattus norvegicus [3]) [mg/kg] | Iron excretion (Rattus norvegicus [4]) [%] | Iron excretion (Rattus norvegicus [5]) [%] |
| --- | --- | --- | --- | --- | --- |
| NCCCCCN(O)C(=O)CCC(=O)O | -0.003 | 0 |  |  |  |
| CC(=O)N(O)CCCCCN | -0.001 | 0 |  |  |  |
| CCCCCCCCCC(=O)N(O)CCCCC(=O)N(O)CCCCC(=O)N(O)CCCCCN.Cl |  |  | 0.017 | 9.2 |  |
| CC(=O)N(O)CCCCCCCC(=O)N(O)CCCCCCCC(=O)N(O)CCCCCN.Cl |  |  | 0 | 0 |  |
| CC(=O)N(O)CCCCC(=O)N(O)CCCCC(=O)N(O)CCCCCN.Cl |  |  | 0.021 | 9.4 |  |
| CC(=O)N(O)CCCCCNC(=O)CCC(=O)N(O)CCCCCNC(=O)CCC(=O)N(O)CCCCCN [DEFEROXAMINE] |  |  | 0.059 | 25.4 | 74.6 |
